A selection: hits, their analogues and other compounds. The true share with any hit is near 1.4%.
CR mimetic SO: lowers age-related superoxide in aged yeast cells; hit rate 0.18% among 330,000; S. cerevisiae aged cells, superoxide DHE fluorescence; active compounds read low; superoxide response (% of plate mean), % at 10 µM; AID 2690;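 active = superoxide response under a set limit, about three screen SD below normal, cut at about 65% in these data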;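 also: yeast aged for seven days with compound at 30 °C before DHE staining; 100% = average MFI of all compound-treated wells on the plate with controls excluded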
IDE cell activ: boosts human insulin-degrading enzyme activity in HEK cells; FAbeta-B cleavage, fluorescence polarization; 0% vehicle, 100% cell-free pure enzyme wells; activation, % at 5.96 µM; hit rate 0.073% among 340,000;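 active = activation above the mean of all tested compounds plus 3 SD, set per screening campaign, cut at about 17% in these data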
Target sequence (P14735 whole entry, looked up): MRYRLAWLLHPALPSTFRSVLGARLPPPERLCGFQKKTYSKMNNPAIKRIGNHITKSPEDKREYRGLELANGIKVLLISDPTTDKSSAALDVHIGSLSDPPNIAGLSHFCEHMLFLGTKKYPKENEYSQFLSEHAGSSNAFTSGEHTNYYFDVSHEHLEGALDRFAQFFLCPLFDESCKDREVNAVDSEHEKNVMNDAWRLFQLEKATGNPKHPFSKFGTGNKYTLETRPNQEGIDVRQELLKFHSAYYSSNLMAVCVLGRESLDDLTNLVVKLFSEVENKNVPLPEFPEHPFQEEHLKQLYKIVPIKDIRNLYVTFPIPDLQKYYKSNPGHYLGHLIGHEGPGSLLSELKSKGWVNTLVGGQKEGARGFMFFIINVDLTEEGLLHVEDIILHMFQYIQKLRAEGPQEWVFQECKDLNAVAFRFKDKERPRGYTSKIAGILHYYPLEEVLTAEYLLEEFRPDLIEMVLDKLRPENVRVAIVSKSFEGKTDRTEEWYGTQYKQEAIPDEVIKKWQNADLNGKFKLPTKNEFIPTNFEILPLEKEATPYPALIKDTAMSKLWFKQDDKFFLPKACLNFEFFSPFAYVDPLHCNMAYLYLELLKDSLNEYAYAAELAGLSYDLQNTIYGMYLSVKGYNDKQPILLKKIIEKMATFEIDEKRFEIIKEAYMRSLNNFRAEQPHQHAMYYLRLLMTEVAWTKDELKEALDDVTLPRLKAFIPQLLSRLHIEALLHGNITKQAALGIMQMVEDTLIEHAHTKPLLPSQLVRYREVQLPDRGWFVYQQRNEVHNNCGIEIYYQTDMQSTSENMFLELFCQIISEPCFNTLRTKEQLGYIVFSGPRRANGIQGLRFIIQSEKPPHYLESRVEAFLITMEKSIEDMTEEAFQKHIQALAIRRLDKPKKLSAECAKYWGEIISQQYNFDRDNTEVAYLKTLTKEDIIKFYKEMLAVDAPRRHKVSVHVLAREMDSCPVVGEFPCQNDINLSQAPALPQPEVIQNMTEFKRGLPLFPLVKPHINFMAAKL
TbMetRS inhib: blocks T. brucei methionyl-tRNA synthetase activity | purified T. brucei MetRS, ATP depletion, Kinase-Glo luminescence | inhibition, % at 11.9 µM | hit rate 0.4% among 360,000;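 active = inhibition above a per-plate cutoff of the control wells' mean inhibition plus 3 SD, cut at about 5.5% in these data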;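 also: 0% = DMSO wells median and 100% = median of wells with control inhibitor compound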
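Material: T. brucei methionyl-tRNA synthetase, purified; reagent: substrates ATP, L-methionine and bulk Escherichia coli tRNA; dosing: 11.9 µM single point; timing: 15 min plus 2 h at 25 °C; detection: luminescence of leftover ATP; evaluation: % inhibition; control set: DMSO-only wells as low control; replicates: singlicate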
IDE cell inh: cellular human IDE inhibition; HEK cells, FAbetaB cleavage, fluorescence polarization; inhibition, % at 5.59 µM; hit rate 0.41% among 320,000; P14735;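 active = percent inhibition above the average of all tested compounds plus 3 SD, set per screening campaign, cut at about 16% in these data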;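 also: IDE supplied by intact live HEK cells; FP after avidin binding of uncleaved biotin substrate so inhibition keeps polarization high; 0% = DMSO wells and 100% = 60 µM reference IDE inhibitor Ii1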
HDAC3 inhib: human HDAC3 inhibition; O15379; recombinant HDAC3, fluorogenic peptide/trypsin coupled, fluorescence; inhibition, % at 8.3 µM; hit rate 0.15% among 320,000; in the data active = inhibition above about 26%, passing the limit was not always enough; inconclusive = no clear call, values can overlap the other calls
Efflux pump inh: blocks antifungal efflux pumps in multiplex yeast assay; hit rate 0.44% among 330,000; inhibition, % at 10 µM; S. cerevisiae Candida pump triplex, Nile Red efflux; AID 485275;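 active = plate passing quality check with inhibition over a set limit, or well fluorescence over plate mean plus 4 SD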;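 also: Nile Red retained in pooled yeast measured as flow cytometry median fluorescence; 0% = buffer negative control and 100% = Enniatin B positive control; higher means more Nile Red kept so more efflux inhibition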
Yeast cmpd fluor: counter-screen for efflux pump inhibitors: compound fluorescence; shares compounds with Efflux pump inh; hit rate 4% among 1,700; fluorescence ratio to DMSO, % at 10 µM; AID 588517; S. cerevisiae AD/pABC3, flow cytometry;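 active = fluorescence ratio to DMSO above its plate's cutoff, the plate mean ratio plus 5 SD, cut at about 210% in these data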;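 also: unstained yeast with no Nile Red so the signal is compound autofluorescence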
CaMdr1 efflux inh: Candida Mdr1 efflux pump inhibition. shares compounds with Efflux pump inh. S. cerevisiae AD/CaMDR1, Nile Red efflux, flow cytometry. inhibition, % at 10 µM. hit rate 1% among 1,700; in the data active = inhibition above about 26%;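 also: 0% = DMSO vehicle and 100% = reference inhibitor; higher means more Nile Red retained so more efflux inhibition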
CaCdr2 efflux inh: blocks the Candida albicans Cdr2 efflux pump in yeast | shares compounds with Efflux pump inh | hit rate 4% among 1,700 | S. cerevisiae AD/CaCDR2, Nile Red retention, flow cytometry | Nile Red retention ratio vs DMSO, % at 10 µM; in the data active = Nile Red retention ratio vs DMSO above about 190%;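 also: higher ratio means more blocking of Cdr2 efflux of the dye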
CaCdr1 efflux inh: blocks the Candida albicans Cdr1 efflux pump in yeast; shares compounds with Efflux pump inh; S. cerevisiae AD/CaCDR1, Nile Red efflux, flow cytometry; inhibition, % at 10 µM; hit rate 1% among 1,700; AID 588522;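 active = inhibition above the screen-wide mean plus twice its standard deviation, cut at about 32% in these data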
The depositor's hits bear a star; ? = inconclusive; nt = no result given; + = active, no number.

SMILES	CR mimetic SO	IDE cell activ	TbMetRS inhib	IDE cell inh	HDAC3 inhib	Efflux pump inh	Yeast cmpd fluor	CaMdr1 efflux inh	CaCdr2 efflux inh	CaCdr1 efflux inh
Cc1ccc(-n2c(-c3ccc(Br)cc3)c[n+]3c2CCc2ccc4cccnc4c2-3)cc1	128	-4	0	3	2	1.1*	107	0	+	0
COc1cc2c(cc1O)CCN(C(=O)c1ccco1)C2C (stereo unspecified)	110	-2	-1	5	-2	1.2*	97	0	110	0
CCOc1ccc(-c2c(C(=O)N/N=C(\C)c3ccccc3OC)nnn2-c2nonc2N)cc1	110	5	0	1	0	0	98	0	92	0
Cc1ccccc1NC(=O)c1ccc(NC(=O)c2ccco2)cc1	95	-1	0	7	3	0	113	0	98	0
Cc1cccc(C(=O)N2CCC(=O)N(C(COCc3cccc(C(F)(F)F)c3)Cc3ccccc3)CC2)c1 (stereo unspecified)	111	0	0	5	15	1.0*	101	0	98	0
O=c1c2cnn(-c3ccccc3)c2nc(-c2ccco2)n1-c1ccccc1	105	0	0	8	3	0	nt	nt	nt	nt
O=C(NC(Cc1ccccc1)C(=O)O)c1ccc(S(=O)(=O)N2CCCCC2)cc1 (stereo unspecified)	99	-5	0	1	0	6.7*	114	0	103	0
CCOc1ccc(/C(O)=C2/C(=O)C(=O)N(CCN(CC)CC)C2c2ccco2)cc1 (stereo unspecified)	101	-5	0	4	-7	-9	nt	nt	nt	nt
Cc1c(NC(=O)c2cc(S(=O)(=O)N3CCCCC3)ccc2Cl)c(=O)n(-c2ccccc2)n1C	80	5	0	6	0	0	nt	nt	nt	nt
CN(Cc1cccnc1)C(=O)CCCc1c[nH]c2ccccc12	118	3	1	0	0	0	nt	nt	nt	nt
O=C(c1ccccc1Oc1ccc(C(F)(F)F)cc1[N+](=O)[O-])N1CCOCC1	94	1	0	0	7	0	nt	nt	nt	nt
COc1ccc(S(=O)(=O)N2CCCCC2)cc1NC(=O)c1ccc(CS(C)(=O)=O)cc1	99	1	0	0	-3	1.1*	113	0	112	0
c1ccc(-c2ccc3c(c2)c2c4n3CCN=C4CCC2)cc1	93	-10	-1	0	6	0.3*	103	0	106	0
CCCCNC(=O)C(NC(=O)Cc1cc(OC)cc(OC)c1)C(=O)c1ccccc1 (stereo unspecified)	nt	nt	0	nt	nt	nt	nt	nt	nt	nt
COc1ccc(/C=C2\SC(c3ccc(C)cc3)=NC2=O)cc1OC	134	-30	1	1	-2	0.8*	109	0	91	0
COc1cc(NC(=O)C2CCCCN2)ccc1OCC(C)C (stereo unspecified)	111	1	0	3	3	0.5*	98	0	100	0
O=C1CCCC(=O)C1=C1SCCCS1	102	1	1	-6	3	6.5*	91	0	96	0
CN(C)CC/C=C1/c2ccccc2Sc2ccc(Cl)cc21	91	-3	-1	3	2	0	97	0	94	0
O=C(NOCc1ccccc1)c1coc(-c2ccccc2)n1	101	3	-1	nt	nt	1.4*	92	0	96	0
COc1ccc(CCOC(=O)c2ccc(N)c([N+](=O)[O-])c2)cc1	95	8	0	-3	4	6.6*	102	0	nt	0
COc1cc(C)ccc1OCC(=O)Nc1nnc(C2CC2)s1	122	4	0	5	-4	0	112	0	106	0
O=C(CSc1nnc(CN2CCOCC2)n1-c1ccc(Cl)cc1)Nc1ccc2c(c1)OCO2	80	-2	0	0	3	0	nt	nt	nt	nt
O=C(N/N=C/c1cccs1)c1ccc2c(c1)OCO2	114	-4	0	0	8	11*	95	0	112	0
COc1ccc(Cl)cc1NS(=O)(=O)c1ccc(OC)c(OC)c1	100	3	0	1	-15	0	nt	nt	nt	nt
COc1cc(CNc2ncnc3c2ncn3[C@H]2CN(Cc3ccco3)C[C@@H](CO)O2)cc(OC)c1OC	nt	nt	0	nt	nt	nt	nt	nt	nt	nt
SMILES	CR mimetic SO	IDE cell activ	TbMetRS inhib	IDE cell inh	HDAC3 inhib	Efflux pump inh	Yeast cmpd fluor	CaMdr1 efflux inh	CaCdr2 efflux inh	CaCdr1 efflux inh
COc1cccc2sc(Nc3nnc(-c4cccs4)o3)nc12	89	-2	-1	14	-11	0.7*	94	0	91	0
CO[C@H]1CN(C)C(=O)c2cc(NC(=O)c3ccccc3)ccc2OC[C@H](C)NC[C@@H]1C	nt	nt	0	nt	nt	nt	nt	nt	nt	nt
COCCNC(=O)/C(C#N)=C/c1cccc(/C=C(\C#N)C(=O)NCCOC)c1	101	3	0	2	-6	0	nt	nt	nt	nt
N#CCCn1cc(/C=C(\C#N)c2nc3ccccc3s2)c(-c2ccc(F)cc2)n1	122	1	0	4	-5	1	82	0	100	0
Cc1cccc(NC(=O)/C(C#N)=C/c2cn(CC(=O)NCc3ccco3)c3ccccc23)c1C	101	-1	-2	5	4	11*	106	0	116	0
CC(=O)OCCNc1cc(N2CCN(C)CC2)c2noc3c2c1C(=O)c1ccccc1-3	nt	8	0	nt	nt	nt	nt	nt	nt	nt
CC(CCc1ccccc1)NC(=O)c1ccc(NC(=O)c2cccc(Br)c2)cc1 (stereo unspecified)	105	-4	0	16	-1	6.5*	99	0	127	0
CC(C)C[C@H](NC(=O)c1nc[nH]c1C(=O)N[C@@H](CCCCNC(=O)OC(C)(C)C)C(=O)OC(C)(C)C)C(=O)OC(C)(C)C	101	2	0	-5	4	0	nt	nt	nt	nt
COc1ccc(CCNC(=O)CCSCc2ccccc2F)cc1OC	101	4	0	-2	3	0	nt	nt	nt	nt
CCCc1nc2ccc(Cl)cn2c1Cc1ccc(C)cc1	nt	nt	1	nt	nt	nt	nt	nt	nt	nt
O=c1[nH]c(C2CCN(S(=O)(=O)c3ccccc3C(F)(F)F)CC2)nc2c1nnn2Cc1ccccc1	102	7	-1	-4	2	3.1*	109	0	104	0
O=C1c2cc(Cl)ccc2OC2(CCNCC2)C12CC(c1ccccc1)=NO2 (stereo unspecified)	96	-3	0	8	0	0	91	0	95	0
COc1ccc(/C=C/CN2CCN(Cc3ccc(F)cc3)C(CCO)C2)cc1 (stereo unspecified)	98	-2	0	2	-3	0	nt	nt	nt	nt

Screening results deposited in PubChem by several laboratories.
